# Where a SMILES comes first, the peptide text is derived from it. [ ]: non-standard residue; d: D form. Hica(2S) = CC(C)C[C@H](O)C(=O)O
# Columns and labels:
# [1] = Solubility limit in water; type: physicochemical
# [2] = TEM of nanofiber formation and degradation; type: physicochemical; conditions: 2 mM in PBS, 37°C, 7 days
# [3] = Macroscopic hydrogel degradation visualised with Congo red; type: physicochemical
# Procedure, shortened: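 50 µM Congo red added to the aqueous peptide solution (sonicated, held overnight at room temperature) while making 15 mM gels. Gels pipetted into multi-well dishes, immersed in PBS at 37°C and photographed over 28 days.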
# [4] = Oscillating rheometry of hydrogels; type: physicochemical
# Procedure, shortened: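 Peptide held overnight in water at 30 or 15 mM, cast on a glass slide inside an 8-mm filter-paper ring, and gelled under a PBS overlay for 2 h. PBS removed, parallel-plate frequency sweep 0.1–3.162 Hz at 0.1% strain, harmonic distortion under 10%. For ageing, gels held submerged in PBS at 37°C for 1 or 3 days. Mean ± SD of 3–5 separate gels; G'/G'' at 1 Hz compared by ANOVA-Tukey or t-test, p<0.05.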
# C3H10T½ cells = assay: 3D microgel cell culture; type: cell-based, mouse; conditions: C3H10T½ cells in hydrogel
# Procedure, shortened: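 Cells kept in Eagle's Basal Medium with 10% FBS, L-glutamine, 1 mM sodium pyruvate and non-essential amino acids. They were trypsinized, resuspended at 6,000 cells/µL in 10% sucrose with antibiotics, and mixed 1:2 with 22.5 mM aqueous peptide. The mixture (2,000 cells/µL) was pipetted into culture medium in 4–5 µL droplets to gel. Phase contrast imaging at day 3. MTS at 4 h, 3 and 5 days; mean ± SD of 3 wells.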
# α-chymotrypsin = conditions: cited from earlier work
# trypsin = conditions: cited from earlier work
# papain = conditions: cited from earlier work
solubility [1] [mM],Nanofiber state by TEM at day 7 [2],"Time for which integrity of acellular hydrogel could be maintained ([3]; 15 mM acellular hydrogel, PBS, 37°C)","Gel appearance over 28 days (Congo red stained) ([3]; 15 mM hydrogel, immersed in PBS at 37°C, 28 days, representative of 3 gels)","Storage modulus of hydrogel ([4]; 30 mM hydrogel, PBS-gelled 2 hours, 0.1% strain, mean of 3 – 5 samples) [kPa]","Storage modulus (G') relative to Q11 hydrogel ([4]; 30 mM hydrogels, PBS-gelled 2 hours, 0.1% strain, calculated at 1 Hz)","Change of hydrogel moduli (G', G'') over time ([4]; hydrogels submerged in PBS, 37°C, up to day 3)",Compound,"Proliferation of encapsulated cells (C3H10T½ cells; over 5 days, MTS assay, 3 wells)",Morphology of encapsulated cells (C3H10T½ cells; phase contrast),Resistance to proteolysis (α-chymotrypsin),Resistance to proteolysis (trypsin),Resistance to proteolysis (papain)
≥ 30,shorter and thinner,about 14 days,faded and disappeared,> 100,about 6 times,decreased significantly,CC(=O)N[C@@H](CCC(N)=O)C(=O)N[C@@H](CCC(N)=O)C(=O)N[C@@H](CCCCN)C(=O)N[C@@H](Cc1ccccc1)C(=O)N[C@@H](CCC(N)=O)C(=O)O[C@@H](CC(C)C)C(=O)N[C@@H](CCC(N)=O)C(=O)N[C@@H](Cc1ccccc1)C(=O)N[C@@H](CCC(=O)O)C(=O)N[C@@H](CCC(N)=O)C(=O)N[C@@H](CCC(N)=O)C(N)=O [Depsi-L] (Ac-QQKFQ[Hica(2S)]QFEQQ-NH2; N-terminus assumed),proliferated,more spread morphology,,,
,,,,,,,(AEAEAKAK)2,,,highly resistant,highly resistant,highly resistant

# From paper PMC3819105 (Biomaterials science, 2013)
